According to ChEMBL document CHEMBL1157719, “1-Indol-1-yl-propan-2-ones and related heterocyclic compounds as dual inhibitors of cytosolic phospholipase A(2)alpha and fatty acid amide hydrolase” (Bioorg Med Chem, 2010):
The source made the active and inactive calls. The calls are words filed in the database; no cut-off is given here.

Tests used:
[1] = molecular target: T1, Fatty-acid amide hydrolase 1 (Rattus norvegicus, UniProt P97612); experiment: Inhibition of FAAH from rat brain microsomes by RP-HPLC
T1 sequence (P97612 whole entry): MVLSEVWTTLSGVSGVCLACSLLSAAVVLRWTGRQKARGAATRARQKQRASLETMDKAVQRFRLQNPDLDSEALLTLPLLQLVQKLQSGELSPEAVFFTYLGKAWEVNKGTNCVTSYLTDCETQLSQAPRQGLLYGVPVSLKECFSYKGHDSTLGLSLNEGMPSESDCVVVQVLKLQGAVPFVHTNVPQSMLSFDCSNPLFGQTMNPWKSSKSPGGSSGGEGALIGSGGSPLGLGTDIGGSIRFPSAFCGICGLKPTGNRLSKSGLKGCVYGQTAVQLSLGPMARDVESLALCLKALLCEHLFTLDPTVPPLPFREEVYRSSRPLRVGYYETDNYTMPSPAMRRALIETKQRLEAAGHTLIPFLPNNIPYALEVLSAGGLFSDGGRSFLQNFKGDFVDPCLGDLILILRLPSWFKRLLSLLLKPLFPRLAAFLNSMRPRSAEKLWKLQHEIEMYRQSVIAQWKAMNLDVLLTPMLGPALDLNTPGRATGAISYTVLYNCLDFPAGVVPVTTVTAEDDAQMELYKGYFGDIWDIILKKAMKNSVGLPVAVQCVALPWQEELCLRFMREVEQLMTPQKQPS

[2] = inhibition of MAGL up to 10 uM
Method in brief: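 MAGL set up like the FAAH assay, using pyrene-labelled substrate 1,3-dihydroxypropan-2-yl 4-pyren-1-ylbutanoate; product measured by RP-HPLC with fluorescence detection; highest test concentration 10 μM.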

[3] = molecular target: T2, Fatty-acid amide hydrolase 1 (Rattus norvegicus) (UniProt P97612); experiment: Inhibition of FAAH from rat brain microsomes at 10 uM by RP-HPLC
T2 sequence (whole entry): T1 sequence (P97612 whole entry)
Method in brief: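 Rat brain microsomes as FAAH source; substrate N-(2-hydroxyethyl)-4-pyren-1-ylbutanamide 100 μM solubilized with Triton X-100 0.2%. Incubated 45 min, then stopped with acetonitrile/methanol plus internal standard 6-pyren-1-ylhexanoic acid. Released 4-pyren-1-ylbutanoic acid quantified directly by RP-HPLC with fluorescence (ex 340, em 380 nm), with vs without inhibitor. Inhibitor max 10 μM; IC50 means of at least two independent determinations.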

[4] = molecular target: T3, Cytosolic phospholipase A2 (Homo sapiens, UniProt P47712); experiment: Inhibition of cPLA2 from human platelets by RP-HPLC
T3 sequence (P47712 whole entry): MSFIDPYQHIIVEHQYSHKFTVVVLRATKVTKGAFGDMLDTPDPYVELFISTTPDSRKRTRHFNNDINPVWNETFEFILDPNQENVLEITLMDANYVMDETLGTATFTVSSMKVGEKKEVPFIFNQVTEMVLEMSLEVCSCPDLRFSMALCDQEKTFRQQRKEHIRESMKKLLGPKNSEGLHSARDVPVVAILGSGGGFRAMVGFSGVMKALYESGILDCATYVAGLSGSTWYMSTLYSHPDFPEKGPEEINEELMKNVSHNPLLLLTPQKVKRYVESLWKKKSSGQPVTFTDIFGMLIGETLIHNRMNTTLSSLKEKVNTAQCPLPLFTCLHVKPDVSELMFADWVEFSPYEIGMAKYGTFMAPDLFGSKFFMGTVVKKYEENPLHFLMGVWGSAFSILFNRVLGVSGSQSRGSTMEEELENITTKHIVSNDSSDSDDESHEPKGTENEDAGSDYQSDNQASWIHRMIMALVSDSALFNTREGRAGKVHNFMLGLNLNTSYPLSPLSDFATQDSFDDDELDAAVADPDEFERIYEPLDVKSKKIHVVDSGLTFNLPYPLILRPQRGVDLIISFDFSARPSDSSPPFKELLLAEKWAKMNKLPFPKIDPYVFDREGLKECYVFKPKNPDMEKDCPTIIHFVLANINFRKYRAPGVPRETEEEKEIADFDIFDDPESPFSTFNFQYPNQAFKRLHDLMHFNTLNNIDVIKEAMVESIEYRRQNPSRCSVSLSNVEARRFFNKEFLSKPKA
Method in brief: (§1)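 cPLA2α purified from human platelets; substrate sonicated covesicles of SAPC 200 μM and 1,2-dioleoyl-sn-glycerol 100 μM. Reaction 60 min, stopped with acetonitrile/methanol/0.1 M EDTA-Na2 containing 4-undecyloxybenzoic acid internal standard and NDGA. Arachidonic acid released measured by RP-HPLC, UV 200 nm, after solid-phase extraction, with vs without inhibitor; max 10 μM. IC50 means of at least two independent determinations.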

[5] = molecular target: T4, Cytosolic phospholipase A2 (Homo sapiens) (UniProt P47712); experiment: Inhibition of cPLA2 from human platelets at 10 uM by RP-HPLC; method in brief: as §1
T4 sequence (whole entry): T3 sequence (P47712 whole entry)

| Structure (SMILES) | IC50 [1] [µM] | inhibition [2] | inhibition [3] | IC50 [4] [µM] | inhibition [5] |
| --- | --- | --- | --- | --- | --- |
| CCCCCCCCc1ccc(OCC(=O)Cn2cnc3cc(C(=O)O)ccc32)cc1 | 0.61 | inactive |  |  |  |
| CCCCCCCCc1ccc(OCC(=O)Cn2cc(C#N)c3cc(C(=O)O)ccc32)cc1 |  | inactive | inactive |  |  |
| CCCCCCCCc1ccc(OCC(=O)Cn2cc(C(=O)O)cn2)cc1 | 0.11 | inactive |  | 1.8 |  |
| CCCCCCCCc1ccc(OCC(=O)Cn2cnc(C(=O)O)c2)cc1 | 1.9 | inactive |  | 5.3 |  |
| CCCCCCCCc1ccc(OCC(=O)Cn2cccn2)cc1 | 2 | inactive |  | > 10 | 43% |
| CCCCCCCCc1ccc(OCC(=O)Cn2ncc3ccccc32)cc1 | 5 | inactive |  |  | inactive |
| CCCCCCCCc1ccc(OCC(=O)Cn2cc(C(=O)O)c3cc(C(=O)O)ccc32)cc1 |  | inactive | inactive |  |  |
| CCCCCCCCc1ccc(OCC(=O)Cn2ccc3cc(OC)ccc32)cc1 | > 10 | inactive | 22% |  | inactive |
| CCCCCCCCc1ccc(OCC(=O)Cn2ccc3c(C(=O)O)cccc32)cc1 | > 10 | inactive | 40% | > 10 |  |
| CCCCCCCCc1ccc(OCC(=O)Cn2ccc3cc(C(=O)OC)ccc32)cc1 |  | inactive | inactive | > 10 |  |
| CCCCCCCCc1ccc(OCC(=O)Cn2ccnc2)cc1 | 0.76 | inactive |  | 0.5 |  |
| CCCCCCCCc1ccc(OCC(=O)Cn2cncc2C(=O)O)cc1 |  | inactive | inactive | > 10 | 18% |
| CCCCCCCCc1ccc(OCC(=O)Cn2cc(C(C)(C)C)c3cc(C(=O)O)ccc32)cc1 |  | inactive | inactive |  |  |
| CCCCCCCCc1ccc(OCC(=O)Cn2cc(C(C)=O)c3cc(C(=O)O)ccc32)cc1 |  | inactive | inactive | 0.012 |  |
| CCCCCCCCCCOc1ccc(OCC(=O)COc2ccc(C(=O)O)cc2)cc1 | 0.059 | inactive |  |  |  |
| CCCCCCCCc1ccc(OCC(=O)Cn2ccc3cc(C(N)=O)ccc32)cc1 | 6.4 | inactive |  |  |  |
| CCCCCCCCc1ccc(OCC(=O)Cn2nnc3ccccc32)cc1 | 0.047 | inactive |  | 2.2 |  |
| O=C(CCCCCc1ccccc1)c1nc2ncccc2o1 | 0.009 |  |  |  | inactive |
| CCCCCCCCc1ccc(OCC(=O)Cn2ncc3cc(C(=O)O)ccc32)cc1 | 0.16 | inactive |  |  |  |
| CCCCCCCCc1ccc(OCC(=O)Cn2cc(C(=O)O)c3ccccc32)cc1 |  | inactive | inactive | > 10 |  |
| CCCCCCCCc1ccc(OCC(=O)Cn2ncc3ccc(C(=O)O)cc32)cc1 | > 10 | inactive | 23% |  |  |
| CC(C)CN(Cc1ccccc1-c1ccccc1)[C@@H]1C[C@@H](CNC(=O)/C=C/c2ccc(/C=C3\SC(=O)NC3=O)cc2)N(C(=O)c2ccccc2C(=O)c2ccc(F)cc2F)C1 |  |  | inactive | 0.031 |  |

| Structure (SMILES) | IC50 [1] [µM] | inhibition [2] | inhibition [3] | IC50 [4] [µM] | inhibition [5] |
| --- | --- | --- | --- | --- | --- |
| CCCCCCCCc1ccc(OCC(=O)Cn2cnc3ccc(C(=O)O)cc32)cc1 | 3.1 | inactive |  |  |  |
| CCCCCCCCc1ccc(OCC(=O)Cn2nnc3cc(C(=O)O)ccc32)cc1 | 0.14 | inactive |  |  |  |
| CCCCCCCCc1ccc(OCC(=O)Cn2cc(C=O)c3cc(C(=O)O)ccc32)cc1 |  | inactive | inactive |  |  |
| CCCCCCCCc1ccc(OCC(=O)Cn2ccc3cc(C)ccc32)cc1 |  | inactive | inactive |  | inactive |
| CCCCCCCCc1ccc(OCC(=O)Cn2ccc3cc(C=O)ccc32)cc1 | > 10 | inactive | 45% |  |  |
| CCCCCCCCc1ccc(OCC(=O)Cn2ccc(C(=O)O)n2)cc1 | > 10 | inactive | 39% | 8.2 |  |
| CCCCCCCCc1ccc(OCC(=O)Cn2cccc2C(=O)O)cc1 |  | inactive | inactive |  | inactive |
| CCCCCCCCc1ccc(OCC(=O)Cn2cnc3ccccc32)cc1 | 1 | inactive |  | > 10 | 36% |
| CCCCCCCCc1ccc(OCC(=O)Cn2nnc3ccc(C(=O)O)cc32)cc1 | 0.2 | inactive |  |  |  |
| CCCCCCCCc1ccc(OCC(=O)Cn2cc(C(=O)OC)c3cc(C(=O)O)ccc32)cc1 |  | inactive | inactive |  |  |
| CCCCCCCCc1ccc(OCC(=O)Cn2cc(Cl)c3cc(C(=O)O)ccc32)cc1 |  | inactive | inactive |  |  |
| CCCCCCCCc1ccc(OCC(=O)Cn2c(C(=O)O)cc3ccccc32)cc1 |  | inactive | inactive |  | inactive |
| CCCCC/C=C\C/C=C\C/C=C\C/C=C\CCCC(=O)C(F)(F)F [ARACHIDONYL TRIFLUOROMETHYLKETONE] | 3.7 | inactive |  |  |  |
| CCCCCCCCc1ccc(OCC(=O)Cn2cccc2)cc1 |  | inactive | inactive |  | inactive |
| CCCCCCCCc1ccc(OCC(=O)Cn2ccc3cc(C(=O)O)ccc32)cc1 | 2.8 | inactive |  |  |  |
| NC(=O)c1cccc(-c2cccc(OC(=O)NC3CCCCC3)c2)c1 |  |  |  |  | inactive |
| CCCCCCCCc1ccc(OCC(=O)Cn2ccc3ccccc32)cc1 |  | inactive | inactive |  | inactive |
| CCCCCCCCc1ccc(OCC(=O)Cn2ccc(C(=O)O)c2)cc1 | 3.6 | inactive |  | 5 |  |
| CCCCCCCCc1ccc(OCC(=O)Cn2ccc3cc(Cl)ccc32)cc1 |  | inactive | inactive |  | inactive |
| CCCCCCCCc1ccc(OCC(=O)Cn2ccc3cc(C#N)ccc32)cc1 | > 10 | inactive | 42% | > 10 |  |
| CCCCCCCCc1ccc(OCC(=O)Cn2ccc3ccc(C(=O)O)cc32)cc1 |  | inactive | inactive |  |  |
| CCCCCCCCc1ccc(OCC(=O)Cn2nccc2C(=O)O)cc1 |  | inactive | inactive | > 10 | 21% |
